Here are results for five compounds from ChEMBL document CHEMBL1158748, “Microbial hydroxylation of bufalin by Cunninghamella blakesleana and Mucor spinosus” (J Nat Prod, 2005).

What all share (format): functional, cell-based
The subject of one experiment is HeLa. The experiment in a line: Cytotoxicity against human HeLa cells after 72 hrs by MTT assay. In a few lines:
(§1)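 Cells kept in RPMI 1640 with 10% (v/v) FBS and plated in 96-well plates. Test compounds added at dilutions of 10^-3-10² µmol/L, then incubated 72 h at 37 °C under 5% CO₂. Survival read by MTT. IC50 taken as the concentration (µmol/L) giving 50% inhibition of cell growth.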

The test system of a further experiment is Bel-7402. The experiment in a line: Cytotoxicity against human Bel7402 cells after 72 hrs by MTT assay. The following applies: Bel-7402, 72 h. In a few lines:
as §1
On the technique in general: Tetrazolium dyes change colour on reduction, which living cells bring about.

A further experiment deals with BGC-823. The experiment in a line: Cytotoxicity against human BGC823 cells after 72 hrs by MTT assay. To be noted: BGC-823, 72 h. In a few lines: as §1

Turning to `C[C@]12CC[C@H](O)C[C@H]1CC[C@@H]1[C@@H]2C[C@@H](O)[C@]2(C)[C@@H](c3ccc(=O)oc3)CC[C@]12O`, the IC50 (commonly the concentration that inhibits the measured activity by half) in the experiment with HeLa was 7.6 nM; in the experiment on Bel-7402, 26 nM; with BGC-823 it was 31 nM.

`C[C@]12CC[C@H](O)C[C@@]1(O)C[C@H](O)[C@@H]1[C@@H]2CC[C@]2(C)[C@@H](c3ccc(=O)oc3)CC[C@]12O`: in the experiment on HeLa, the IC50 worked out at 22 nM.

Regarding `C[C@]12CC[C@H](O)C[C@H]1CC[C@@H]1[C@@H]2C[C@H](O)[C@]2(C)[C@@H](c3ccc(=O)oc3)CC[C@]12O`, the IC50 in the experiment on HeLa stood at 60 nM; with Bel-7402, 410 nM; with BGC-823 it was 420 nM.

For the compound `C[C@]12CC[C@H](O)C[C@H]1CC[C@@H]1[C@@H]2CC[C@]2(C)[C@@H](c3ccc(=O)oc3)CC[C@]12O` [BUFALIN], the figures for the IC50 in the experiment on HeLa, in the experiment on Bel-7402 and with BGC-823 were 28 nM, 7 nM and 45 nM, respectively.

As for `C[C@]12CC[C@H](O)C[C@H]1C[C@H](O)[C@@H]1[C@@H]2C[C@H](O)[C@]2(C)[C@@H](c3ccc(=O)oc3)CC[C@]12O`, the IC50 is 60 nM in the experiment with HeLa, 2900 nM in the experiment on Bel-7402 and 5300 nM in the experiment with BGC-823.
